# In the library only some 3.5% were active in any assay of this set; here they are far more common.
# MrgX1 ag = activates human MrgX1 receptor signaling; Q96LB2; MrgX1-HEK293 cells, Fluo-4 calcium fluorescence, agonist mode; hits give high values; B-score at 10 µM; 0.44% of 310,000 active;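 active = calcium response B-score plate-corrected fluorescence ratio at least 3 library SD, with starting fluorescence B-score inside 5 SD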
# Target sequence (Q96LB2 whole entry, looked up): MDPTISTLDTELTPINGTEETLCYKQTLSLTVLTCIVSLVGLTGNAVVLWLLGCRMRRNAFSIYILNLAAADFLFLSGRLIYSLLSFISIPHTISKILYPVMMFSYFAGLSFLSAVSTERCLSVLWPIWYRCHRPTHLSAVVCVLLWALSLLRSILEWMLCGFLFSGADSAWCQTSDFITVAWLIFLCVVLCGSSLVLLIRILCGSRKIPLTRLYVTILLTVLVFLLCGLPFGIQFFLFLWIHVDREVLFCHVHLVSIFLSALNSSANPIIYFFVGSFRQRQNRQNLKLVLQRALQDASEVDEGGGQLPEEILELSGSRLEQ
#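 System: HEK293 cells stably expressing human MrgX1 receptor; Dosing: test compound in the initial addition of three; Schedule: overnight plating, then 30 min 37 °C plus 30 min room-temperature dye loading; Detection: kinetic calcium dye fluorescence, Fluo-4 NW; Controls: per-plate positive and negative controls for Z′ factor.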
# MrgX1 PAM = allosterically activates human MrgX1 receptor signaling. Q96LB2. MrgX1-HEK293, Fluo-4 calcium flux, FDSS; hits give high values. B-score at 10 µM. 0.63% of 310,000 active. AID 588675;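 active = plate-corrected calcium response at least 3 library SD above typical, normal starting fluorescence, not activating the receptor alone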;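 note: compound read alongside a low EC10 to EC30 dose of BAM8-22 agonist; peak minus trough fluorescence over baseline measured at the second addition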
# RGS4 block = inhibitors of human RGS4; P49798; HEK293 M3R/RGS4 inducible, Fluo-4 calcium flux; hits give high values; triggered by carbachol at its EC20; B-score at 10 µM; 0.45% of 310,000 active; AID 463165;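 active = B-score, a plate-corrected calcium signal, over three deviations above library mean, with baseline fluorescence within five deviations of library mean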;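 note: RGS4 expression induced by doxycycline in cells with stable M3 receptor; B-score is computed from the integrated fluorescence ratio over baseline after carbachol; higher B-score means a larger calcium signal and so more RGS4 inhibition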
# Target sequence (P49798 whole entry, looked up): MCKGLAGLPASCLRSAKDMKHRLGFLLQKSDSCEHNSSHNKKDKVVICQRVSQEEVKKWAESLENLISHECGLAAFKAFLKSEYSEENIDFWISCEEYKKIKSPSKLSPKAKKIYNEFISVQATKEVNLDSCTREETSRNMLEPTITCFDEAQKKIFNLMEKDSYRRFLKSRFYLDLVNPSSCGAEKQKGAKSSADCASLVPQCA
# RGS4 act = RGS4 potentiation or activation | HEK293 M3R/inducible RGS4, carbachol calcium flux Fluo4; hits give low values | B-score at 10 µM | 0.92% of 310,000 active | AID 463111;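 active = B-score of the integrated calcium signal more than 4 SD below the library mean, with starting fluorescence not abnormally high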;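 note: negative B-score means reduced calcium response which marks RGS4 activation or potentiation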
#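 System: HEK293 FlpIn-TREx cells, stable M3R, doxycycline-inducible RGS4. Timing: overnight RGS4 induction, 30 min dye load 37 °C, 20 min compound RT. Also added: carbachol, ECmax concentration. Measured by: Fluo4 fluorescence kinetic imaging of calcium. Evaluation: integrated calcium ratio converted to B score.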
# MrgX1 antagonist = antagonists of human MrgX1 receptor | Q96LB2 | 1.3% of 310,000 active | B-score at 10 µM | MRGX1-HEK293 calcium flux, Fluo-4, BAM8-22 antagonism; hits give low values;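 active = calcium-response B-score plate-corrected more than 3 library SD below zero, starting fluorescence within 5 deviations, no agonist response on first addition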;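 note: peak minus trough fluorescence over baseline after final BAM8-22 challenge near maximal dose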
# RGS4 block valid = validation of RGS4 inhibitors. shares compounds with RGS4 block. HEK293 M3R/RGS4, carbachol calcium Fluo-4 fluorescence; carbachol added at its EC20; 0 = buffer wells, 100 = carbachol control. calcium response, % at 10 µM. 65% of 1,700 active. AID 492999;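 active = duplicate-averaged calcium response above the buffer-only control mean plus 5 SD of those controls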;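 note: integrated fluorescence ratio F max minus min over baseline F0; higher response in RGS4-induced cells means RGS4 inhibition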
# M3R Ca ctr = counter-screen for RGS4 inhibitors: effect in non-induced cells. shares compounds with RGS4 block. HEK293 M3R non-induced, carbachol calcium Fluo-4; submaximal (EC20) carbachol stimulus; buffer wells 0%, carbachol control wells 100%. activity (percent), % at 10 µM. 20% of 1,900 active; call rule not given here;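 note: RGS4 induction absent so cells express M3R without RGS4; higher means more calcium signal and flags a non-specific hit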
# RGS4 inh ctr2 = second RGS4 inhibitor counter-screen in uninduced cells lacking carbachol; shares compounds with RGS4 block; HEK293 M3R/RGS4 non-induced, Fluo-4 calcium, no carbachol; normalised: buffer wells 0%, carbachol wells 100%; calcium response (agonist-mode artifact), % at 10 µM; 22% of 1,900 active; AID 493001;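 active = duplicate-averaged calcium rise in uninduced cells above buffer wells' mean plus 5 SD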
# MrgX1 ag confirm = human MrgX1 agonism, re-confirmation screen; shares compounds with MrgX1 ag; MrgX1-HEK293, Fluo-4 calcium fluorescence, FDSS; activation, % at 10 µM; 78% of 600 active; AID 602412;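 active = calcium signal rise, corrected for plate position, at least 3 library SD high, with starting brightness within 5 such deviations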
# MrgX1 allo conf = reconfirmed allosteric activator of human MrgX1 receptor | shares compounds with MrgX1 PAM | MrgX1-HEK293, Fluo-4 calcium fluorescence, FDSS | activation (ratio percentage), % at 10 µM | 13% of 1,200 active;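 active = ratio at least 3 SD above the weak peptide control, stable starting fluorescence, no direct agonism earlier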;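 note: compound followed by low BAM8-22 agonist challenge near EC20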
# HEK293 Ca flux = counter-screen for MrgX1 antagonists: effect in parental HEK293 cells; shares compounds with MrgX1 antagonist; Fluo-4 calcium fluorescence, FDSS; fluorescence ratio F(max-min)/F0 at 10 µM; 2% of 4,000 active;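 active = duplicate-averaged calcium fluorescence ratio at least three times the standard deviation of buffer wells, a nonspecific response in parental cells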
# HEK293 Ca counter = counter-screen for MrgX1 allosteric activators: effect in parental HEK293 cells. shares compounds with MrgX1 antagonist. 0.4% of 4,000 active. parental HEK293 calcium flux, Fluo-4 fluorescence ratio; hits give high values. fluorescence ratio F(max-min)/F0 at 10 µM;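 active = calcium fluorescence ratio, averaged over duplicates, at least 3 SD of the buffer-well ratio, meaning a nonspecific response in receptor-free cells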;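 note: untransfected parental HEK293 lacking MrgX1 used as counterscreen for MrgX1 allosteric activators; fluorescence change taken during the second addition on a kinetic imager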
# HEK293 Ca cntr2 = MrgX1 activator counter-screen hit in parental HEK293 cells; Fluo-4 calcium fluorescence (FDSS); hits give high values; shares compounds with MrgX1 antagonist; AID 624115; fluorescence ratio F(max-min)/F0 at 10 µM; 8.7% of 4,000 active;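 active = calcium fluorescence ratio at least three times the spread of buffer wells, meaning a non-specific response in parental cells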
# * = called active by the depositor; i = inactive; / = no result given.
SMILES,MrgX1 ag,MrgX1 PAM,RGS4 block,RGS4 act,MrgX1 antagonist,RGS4 block valid,M3R Ca ctr,RGS4 inh ctr2,MrgX1 ag confirm,HEK293 Ca flux,HEK293 Ca counter,HEK293 Ca cntr2,others
CCOC(=O)c1c(CC(C)C)csc1NC(=O)c1ccccc1C(=O)O,37*,i,i,i,i,/,/,/,220%*,i,i,i,
O=[N+]([O-])c1cc([N+](=O)[O-])c(Oc2ccc(F)cc2)cc1NN1CCCCC1,i,i,i,i,i,/,/,/,/,/,/,/,
COC(=O)c1sc(N2C(=O)C(=O)/C(=C(/O)c3ccccc3)C2c2ccco2)nc1C (centres undefined),i,i,i,i,i,i,i,i,/,/,/,/,
CCCC[C@@H]1CN=C(N)N1CC(C)(C)C,i,i,i,i,i,/,/,/,/,/,/,/,
Cc1cnnn1-c1ccc(C(=O)CCl)cc1,28*,i,11*,i,i,86%*,38%*,19%*,252%*,i,i,48*,
Cc1c(NC(=O)Nc2cc(Cl)ccc2Cl)c(=O)n(-c2ccccc2)n1C,i,i,i,i,i,/,/,/,/,/,/,/,
O=C(/C=C/c1ccccc1[N+](=O)[O-])NCc1cccnc1,i,i,i,i,i,/,/,/,/,/,/,/,
CC1=Nc2ccc(C)c3nc(C)cc(c23)N1c1ccc(C)cc1,38*,i,i,i,i,/,/,/,191%*,i,i,i,
Cc1ccc(S(=O)(=O)CCC(=O)c2ccc(O)cc2O)cc1,30*,i,24*,i,i,62%*,46%*,i,127%*,i,i,i,
CCN(CC)CCCOc1ccc(Cl)c(Cl)c1,107*,i,i,i,i,/,/,/,i,i,i,i,
Cc1ccc(-n2c(C)c3c(C)nnc(C)c3c2C)cc1N,i,22*,i,i,i,/,/,/,/,i,i,i,MrgX1 allo conf=i
O=C(c1ccccc1Oc1ccc([N+](=O)[O-])cc1)N1CCOCC1,i,i,i,i,i,/,/,/,/,/,/,/,
CCCc1cc(-c2n[nH]c(=S)n2CC)cs1,i,i,i,i,i,/,/,/,/,/,/,/,
Cc1ccccc1Nc1nc(N)nc(-c2oc3ccccc3c2C)n1,i,47*,6*,i,i,27%*,42%*,i,/,i,i,i,MrgX1 allo conf=33%*
COc1cccc(-c2csc(NC3OC(=O)c4c3ccc(OC)c4OC)n2)c1 (centres undefined),i,i,i,i,i,/,i,i,/,/,/,/,
CCCCN(C)c1nc(-c2ccco2)c2c(c1C#N)CC(C)(C)OC2,28*,i,7.2*,i,i,i,i,34%*,84%*,i,i,i,
CCOC(=O)[C@@H]1[C@H]2COc3ccccc3[C@H]2N2C(=O)N(c3ccc(Cl)cc3)C(=O)[C@]12C,i,i,i,i,i,i,i,i,/,/,/,/,
O=C(CCN1CCN(c2ccccc2F)CC1)c1ccc(Br)cc1,40*,i,19*,i,i,39%*,i,8.5%*,i,i,i,i,
COc1cc(C2C(C#N)=C(N)Oc3cc(N(C)C)ccc32)cc2c1OCO2 (centres undefined),94*,i,i,i,i,i,i,108%*,273%*,i,i,86*,
COc1cnc(SCC(=O)O)[nH]c1=O,i,i,i,i,i,/,/,/,/,/,/,/,
Cc1ccc(OCC(=O)N/N=C/c2cccc3cccnc23)cc1,i,i,i,i,i,/,/,/,/,/,/,/,
Nc1ncnc2c1ncn2C1OC(CO)C(O)C1O (centres undefined),i,9.4*,9.4*,i,i,41%*,71%*,i,/,i,i,i,MrgX1 allo conf=i
O=C1/C(=C/c2ccccc2)Nc2ccccc21,128*,i,i,i,i,/,/,/,i,0.41*,i,224*,
O=C(O)CCc1ccc(-c2ccc(Cl)cc2)n1Cc1ccco1,38*,i,i,i,i,/,/,/,159%*,i,i,i,
O=C(NCc1ccco1)Nc1ccc(Br)cc1,i,i,i,i,i,/,/,/,/,/,/,/,
SMILES,MrgX1 ag,MrgX1 PAM,RGS4 block,RGS4 act,MrgX1 antagonist,RGS4 block valid,M3R Ca ctr,RGS4 inh ctr2,MrgX1 ag confirm,HEK293 Ca flux,HEK293 Ca counter,HEK293 Ca cntr2,others
Cc1ccsc1C(=O)N1CCN(c2ncc(C(F)(F)F)cc2Cl)CC1,i,i,i,i,i,/,/,/,/,/,/,/,
Cc1ccc(C(C)C)c(OCc2ccc(C(=O)N/N=C/c3cccc(O)c3O)cc2)c1,i,i,i,i,i,/,/,/,/,/,/,/,
Cc1cc(-n2c(C)cc(C(=O)CCl)c2C)no1,i,10*,i,i,i,/,/,/,/,i,i,i,MrgX1 allo conf=i
N#CSCC(=O)c1cccc2ccccc12,27*,i,/,/,i,/,/,/,230%*,i,i,i,
N#Cc1c(-c2c(Cl)cccc2Cl)noc1/C=C/Nc1ccc(C(=O)O)cc1,i,12*,5.4*,i,i,18%*,i,i,/,i,i,i,MrgX1 allo conf=i
N#CC1(Nc2cccc(Br)c2)C(=O)Nc2ccccc21 (centres undefined),54*,i,10*,i,i,44%*,30%*,76%*,195%*,i,i,49*,

# Compound activity deposited in PubChem by Johns Hopkins Ion Channel Center.
